What was measured:
[1] = Compound was evaluated for pyranenamine lipophilicity; type: physicochemical; conditions: octanol/water
Rattus norvegicus [2] = assay: Compound was evaluated for the type-I hypersensitivity in rat POA model after intravenous administration.; type: functional; conditions: read-out: ID50 (the source's name)
Method in brief: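 Modified Iso method. Rats of 150–200 g were sensitized with three conjunctival injections per eye (bulbar, palpebral, lower) of 50 μL of 1:4-diluted rat IgE anti-ovalbumin antiserum. 24 h later, drug was given IV just before IV challenge with ovalbumin (25 mg/kg) plus Evans blue (12.5 mg/kg in saline). Eyelids and eyeballs were taken at 30 min, extracted in acetone/0.5% sodium sulfate, and read at 620 nm. Result expressed as ID50 (mg/kg).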

Rattus norvegicus [3] = assay: Compound was evaluated for the type-I hypersensitivity in rat POA model at a concentration of 3% administered topically.; type: functional
Method in brief: (§1)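 Modified Iso passive ocular anaphylaxis in 150–200 g rats. Each eye was sensitized by three conjunctival injections of 50 μL of 1:4-diluted rat IgE anti-ovalbumin antiserum. At 24 h, 10 μL of drug solution was instilled topically 15 min before, just prior to, and 15 min after IV ovalbumin (25 mg/kg) with Evans blue (12.5 mg/kg). At 30 min, eye tissue dye was extracted in acetone/0.5% Na2SO4 and read at 620 nm. Result expressed as % inhibition.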

Rattus norvegicus [4] = assay: Compound was evaluated for the type-I hypersensitivity in rat POA model at a concentration of 1% administered topically.; type: functional; method in brief: as §1
Rattus norvegicus [5] = assay: Compound was evaluated for the type-I hypersensitivity in rat POA model at a concentration of 5% administered topically.; type: functional; method in brief: as §1
Rattus norvegicus [6] = assay: Compound was evaluated for the type-I hypersensitivity in rat POA model at a concentration of 10% administered topically.; type: functional; method in brief: as §1
Rattus norvegicus [7] = assay: Compound was evaluated for the type-I hypersensitivity in rat POA model at a concentration of 4% administered topically.; type: functional
Method in brief: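 Modified Iso method. Rats (150–200 g) sensitized with three 50 µL injections per eye (bulbar conjunctiva, palpebral, lower conjunctiva) of 1:4-diluted rat IgE anti-ovalbumin antisera. After 24 h, iv challenge with ovalbumin 25 mg/kg plus Evans blue 12.5 mg/kg. Drug (10 µL) instilled 15 min before, just before and 15 min after challenge. Killed at 30 min; eyelids and eyeballs extracted in acetone/0.5% sodium sulfate; read at 620 nm; % inhibition.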

| logP [1] | Compound | ED50 (Rattus norvegicus [2]) | Inhibition (Rattus norvegicus [3]) | Inhibition (Rattus norvegicus [4]) | Inhibition (Rattus norvegicus [5]) | Inhibition (Rattus norvegicus [6]) | Inhibition (Rattus norvegicus [7]) |
| --- | --- | --- | --- | --- | --- | --- | --- |
| -2.44 | CC(=O)C1=C(O)C(=C(C)Nc2cc(NC(=O)[C@H](O)CO)cc(NC(=O)[C@H](O)CO)c2)C(=O)OC1=O | 300 mg/kg |  |  |  |  |  |
| -2.43 | CC(=O)c1c(O)c(/C(C)=N/c2cc(NC(=O)C(CO)CO)cc(NC(=O)C(CO)CO)c2)c(O)oc1=O | 30 mg/kg | 31% | 12% | 41% |  |  |
| -2.44 | CC(=O)c1c(O)c(/C(C)=N/c2cc(NC(=O)C(O)CO)cc(NC(=O)C(O)CO)c2)c(O)oc1=O (stereo not given) | 60 mg/kg | 25% | 16% |  |  |  |
| -0.32 | CC(=O)c1c(O)c(/C(C)=N/c2cc(NC(=O)CO)cc(NC(=O)CO)c2)c(O)oc1=O | 30 mg/kg | 15% |  |  |  |  |
| -2.44 | CC(=O)C1=C(O)C(=C(C)Nc2cc(NC(=O)[C@@H](O)CO)cc(NC(=O)[C@@H](O)CO)c2)C(=O)OC1=O | 30 mg/kg | 40% |  | 63% | 79% |  |
|  | O=C([O-])c1cc(=O)c2c(OCC(O)COc3cccc4oc(C(=O)[O-])cc(=O)c34)cccc2o1.[Na+].[Na+] [CROMOLYN SODIUM] |  |  |  |  |  | 0% |

— ChEMBL document CHEMBL1125909, “Synthesis of chiral and achiral pyranenamine derivatives. Potent agents with topical ocular antiallergic activity” (J Med Chem, 1991)
